The values below come from ChEMBL document CHEMBL2150988, “Preparation and optimization of new 4-(morpholin-4-yl)-(6-oxo-1,6-dihydropyrimidin-2-yl)amide derivatives as PI3Kβ inhibitors” (Bioorg Med Chem Lett, 2012).

For series [1], the target named is Phosphatidylinositol 4,5-bisphosphate 3-kinase catalytic subunit beta isoform (Homo sapiens, UniProt P42338). Briefly: Inhibition of PI3Kbeta.
In another series the target is Cytochrome P450 3A4 (Homo sapiens, UniProt P08684). Briefly: Inhibition of human recombinant CYP3A4. It counts as ADME.
Chain of Cytochrome P450 3A4 (P08684 whole entry): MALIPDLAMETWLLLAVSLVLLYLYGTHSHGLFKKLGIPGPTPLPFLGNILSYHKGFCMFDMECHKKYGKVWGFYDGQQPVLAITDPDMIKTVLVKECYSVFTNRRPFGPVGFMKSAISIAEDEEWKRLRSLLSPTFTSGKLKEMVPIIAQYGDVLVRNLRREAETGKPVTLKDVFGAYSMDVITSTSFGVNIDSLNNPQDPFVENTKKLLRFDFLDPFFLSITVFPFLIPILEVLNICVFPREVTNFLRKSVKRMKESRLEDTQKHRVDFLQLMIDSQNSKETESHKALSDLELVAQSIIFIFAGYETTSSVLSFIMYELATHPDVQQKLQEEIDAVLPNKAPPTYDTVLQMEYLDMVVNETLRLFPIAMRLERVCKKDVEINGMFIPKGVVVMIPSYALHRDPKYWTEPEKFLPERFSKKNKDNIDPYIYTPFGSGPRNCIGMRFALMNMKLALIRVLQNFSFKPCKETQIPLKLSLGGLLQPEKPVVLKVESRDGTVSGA
Series [2] can be described thus: Inhibition of Akt phosphorylation at S473 in PTEN deficient human PC3 cells. It counts as cell-based. Conditions: PC-3.
The target in series [3] is T1, Phosphatidylinositol 4,5-bisphosphate 3-kinase catalytic subunit delta isoform (Homo sapiens, UniProt O00329).
T1 sequence (O00329 whole entry): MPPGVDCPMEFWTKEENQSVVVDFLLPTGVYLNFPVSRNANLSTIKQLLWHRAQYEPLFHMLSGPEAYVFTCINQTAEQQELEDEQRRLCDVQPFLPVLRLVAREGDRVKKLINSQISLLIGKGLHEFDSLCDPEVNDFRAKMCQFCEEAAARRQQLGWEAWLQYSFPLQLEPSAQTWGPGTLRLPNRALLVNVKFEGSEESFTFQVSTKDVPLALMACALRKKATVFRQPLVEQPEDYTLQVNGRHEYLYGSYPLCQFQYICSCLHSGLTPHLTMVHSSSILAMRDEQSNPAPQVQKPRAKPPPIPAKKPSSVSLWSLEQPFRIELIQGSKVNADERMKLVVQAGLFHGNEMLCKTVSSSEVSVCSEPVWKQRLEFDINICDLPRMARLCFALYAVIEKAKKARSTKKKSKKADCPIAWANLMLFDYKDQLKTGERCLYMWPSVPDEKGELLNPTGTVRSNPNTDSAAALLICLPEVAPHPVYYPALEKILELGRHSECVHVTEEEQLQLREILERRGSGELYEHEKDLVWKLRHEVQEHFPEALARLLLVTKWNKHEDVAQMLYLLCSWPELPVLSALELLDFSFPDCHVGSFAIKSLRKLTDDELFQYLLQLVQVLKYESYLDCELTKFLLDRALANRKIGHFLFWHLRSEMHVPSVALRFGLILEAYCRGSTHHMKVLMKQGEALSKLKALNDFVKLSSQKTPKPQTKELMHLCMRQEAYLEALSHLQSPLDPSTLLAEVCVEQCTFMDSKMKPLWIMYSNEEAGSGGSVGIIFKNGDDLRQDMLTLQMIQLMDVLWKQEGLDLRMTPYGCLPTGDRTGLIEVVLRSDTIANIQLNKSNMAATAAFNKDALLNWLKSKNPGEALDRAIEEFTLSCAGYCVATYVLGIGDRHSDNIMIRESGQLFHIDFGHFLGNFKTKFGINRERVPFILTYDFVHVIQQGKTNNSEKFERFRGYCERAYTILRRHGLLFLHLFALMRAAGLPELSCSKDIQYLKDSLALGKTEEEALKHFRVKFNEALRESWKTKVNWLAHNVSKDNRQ
Briefly: Inhibition of PI3Kdelta.

The nature of series [4]: Apparent permeability across human Caco2/TC7 cells. Type of series: ADME, cell-based. Conditions: Caco-2. An outline of the steps:
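Caco-2 TC7 clone monolayers; transport measured in both apical-to-basolateral and basolateral-to-apical directions, giving Papp (nm/s) and an efflux ratio.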
Background: Passage across Caco-2 layers is used to estimate intestinal permeability.

Series [5] in a line: Equilibrium solubility of the compound in phosphate buffer at pH 7.4 after 16 hrs by HPLC analysis. It counts as physicochemical.
A short description of series [6]: Drug metabolism in mouse liver microsomes after 20 mins. Type of series: ADME, Microsome. Conditions: read-out: Drug metabolism. Summed up:
(§1)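 Liver microsomes (human or mouse) incubated with compound for 20 min; %lability reported as % of compound metabolized.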
On the technique in general: Microsomes from liver hold many membrane-bound enzymes, among them those of drug oxidation.

Series [7] concerns the target Phosphatidylinositol 4,5-bisphosphate 3-kinase catalytic subunit alpha isoform (Homo sapiens, UniProt P42336). Briefly: Inhibition of PI3Kalpha.
A short description of series [8]: Drug metabolism in human liver microsomes after 20 mins. It counts as ADME, Microsome. Conditions: read-out: Drug metabolism. An outline of the steps: as §1
Series [9] addresses Phosphatidylinositol 4,5-bisphosphate 3-kinase catalytic subunit gamma isoform (Homo sapiens, UniProt P48736). Briefly: Inhibition of PI3Kgamma.

In brackets after ≈: the same amount, converted by molar mass. Bounds are passed on as bounds.

Chain of Phosphatidylinositol 4,5-bisphosphate 3-kinase catalytic subunit beta isoform (P42338 whole entry, canonical isoform): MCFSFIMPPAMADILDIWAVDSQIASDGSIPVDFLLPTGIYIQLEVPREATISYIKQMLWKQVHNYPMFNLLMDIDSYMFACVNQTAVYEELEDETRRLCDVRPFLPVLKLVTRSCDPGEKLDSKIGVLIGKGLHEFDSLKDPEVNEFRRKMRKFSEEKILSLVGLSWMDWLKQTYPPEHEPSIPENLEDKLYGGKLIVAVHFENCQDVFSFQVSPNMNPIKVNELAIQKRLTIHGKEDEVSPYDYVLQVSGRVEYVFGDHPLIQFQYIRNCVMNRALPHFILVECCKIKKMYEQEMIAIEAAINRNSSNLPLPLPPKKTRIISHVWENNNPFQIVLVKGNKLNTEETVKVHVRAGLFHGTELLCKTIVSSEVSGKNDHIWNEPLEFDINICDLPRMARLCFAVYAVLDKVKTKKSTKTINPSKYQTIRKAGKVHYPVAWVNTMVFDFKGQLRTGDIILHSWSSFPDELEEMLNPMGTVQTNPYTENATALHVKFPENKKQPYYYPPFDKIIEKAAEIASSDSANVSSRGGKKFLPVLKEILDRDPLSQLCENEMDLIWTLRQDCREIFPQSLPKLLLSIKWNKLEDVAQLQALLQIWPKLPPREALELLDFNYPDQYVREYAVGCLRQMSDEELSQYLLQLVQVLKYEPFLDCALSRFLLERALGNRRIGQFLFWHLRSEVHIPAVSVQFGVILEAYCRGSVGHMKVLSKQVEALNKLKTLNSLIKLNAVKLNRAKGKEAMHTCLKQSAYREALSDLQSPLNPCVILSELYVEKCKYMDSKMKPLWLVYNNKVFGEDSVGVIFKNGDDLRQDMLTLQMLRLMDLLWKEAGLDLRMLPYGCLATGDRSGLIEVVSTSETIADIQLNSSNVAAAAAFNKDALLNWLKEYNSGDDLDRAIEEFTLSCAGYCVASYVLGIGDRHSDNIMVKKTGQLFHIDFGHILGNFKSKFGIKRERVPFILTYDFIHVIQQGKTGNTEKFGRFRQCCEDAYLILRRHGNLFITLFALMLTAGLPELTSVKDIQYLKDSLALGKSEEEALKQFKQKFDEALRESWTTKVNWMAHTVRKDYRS
Chain of Phosphatidylinositol 4,5-bisphosphate 3-kinase catalytic subunit gamma isoform (P48736 whole entry, canonical isoform): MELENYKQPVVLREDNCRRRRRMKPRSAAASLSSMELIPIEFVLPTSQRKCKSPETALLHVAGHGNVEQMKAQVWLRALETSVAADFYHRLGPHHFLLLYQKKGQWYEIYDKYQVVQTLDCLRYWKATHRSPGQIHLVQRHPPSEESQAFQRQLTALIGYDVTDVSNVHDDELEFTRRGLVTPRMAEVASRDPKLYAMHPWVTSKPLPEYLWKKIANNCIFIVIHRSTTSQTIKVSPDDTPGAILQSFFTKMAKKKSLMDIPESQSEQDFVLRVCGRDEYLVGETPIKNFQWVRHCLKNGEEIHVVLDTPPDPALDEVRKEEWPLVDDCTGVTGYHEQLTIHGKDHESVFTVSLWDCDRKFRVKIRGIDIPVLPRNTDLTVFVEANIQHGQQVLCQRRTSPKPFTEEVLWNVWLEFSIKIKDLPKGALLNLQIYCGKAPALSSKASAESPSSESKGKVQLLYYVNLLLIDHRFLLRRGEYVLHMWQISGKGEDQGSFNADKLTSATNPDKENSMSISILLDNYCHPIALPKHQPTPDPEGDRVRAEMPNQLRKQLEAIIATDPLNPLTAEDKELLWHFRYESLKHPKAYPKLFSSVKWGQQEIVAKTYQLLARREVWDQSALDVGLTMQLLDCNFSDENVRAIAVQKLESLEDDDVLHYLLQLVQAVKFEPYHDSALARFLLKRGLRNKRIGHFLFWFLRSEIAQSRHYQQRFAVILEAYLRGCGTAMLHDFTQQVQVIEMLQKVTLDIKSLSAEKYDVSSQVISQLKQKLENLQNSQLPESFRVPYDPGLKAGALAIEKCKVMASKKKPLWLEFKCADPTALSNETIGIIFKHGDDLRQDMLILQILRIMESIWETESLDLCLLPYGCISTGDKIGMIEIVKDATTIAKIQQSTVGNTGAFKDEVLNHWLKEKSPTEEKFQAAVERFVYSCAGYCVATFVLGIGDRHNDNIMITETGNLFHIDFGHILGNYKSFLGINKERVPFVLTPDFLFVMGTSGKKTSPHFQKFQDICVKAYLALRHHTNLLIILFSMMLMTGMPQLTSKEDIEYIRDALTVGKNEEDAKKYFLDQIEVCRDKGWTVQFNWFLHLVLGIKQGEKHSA
Chain of Phosphatidylinositol 4,5-bisphosphate 3-kinase catalytic subunit alpha isoform (P42336 whole entry, canonical isoform): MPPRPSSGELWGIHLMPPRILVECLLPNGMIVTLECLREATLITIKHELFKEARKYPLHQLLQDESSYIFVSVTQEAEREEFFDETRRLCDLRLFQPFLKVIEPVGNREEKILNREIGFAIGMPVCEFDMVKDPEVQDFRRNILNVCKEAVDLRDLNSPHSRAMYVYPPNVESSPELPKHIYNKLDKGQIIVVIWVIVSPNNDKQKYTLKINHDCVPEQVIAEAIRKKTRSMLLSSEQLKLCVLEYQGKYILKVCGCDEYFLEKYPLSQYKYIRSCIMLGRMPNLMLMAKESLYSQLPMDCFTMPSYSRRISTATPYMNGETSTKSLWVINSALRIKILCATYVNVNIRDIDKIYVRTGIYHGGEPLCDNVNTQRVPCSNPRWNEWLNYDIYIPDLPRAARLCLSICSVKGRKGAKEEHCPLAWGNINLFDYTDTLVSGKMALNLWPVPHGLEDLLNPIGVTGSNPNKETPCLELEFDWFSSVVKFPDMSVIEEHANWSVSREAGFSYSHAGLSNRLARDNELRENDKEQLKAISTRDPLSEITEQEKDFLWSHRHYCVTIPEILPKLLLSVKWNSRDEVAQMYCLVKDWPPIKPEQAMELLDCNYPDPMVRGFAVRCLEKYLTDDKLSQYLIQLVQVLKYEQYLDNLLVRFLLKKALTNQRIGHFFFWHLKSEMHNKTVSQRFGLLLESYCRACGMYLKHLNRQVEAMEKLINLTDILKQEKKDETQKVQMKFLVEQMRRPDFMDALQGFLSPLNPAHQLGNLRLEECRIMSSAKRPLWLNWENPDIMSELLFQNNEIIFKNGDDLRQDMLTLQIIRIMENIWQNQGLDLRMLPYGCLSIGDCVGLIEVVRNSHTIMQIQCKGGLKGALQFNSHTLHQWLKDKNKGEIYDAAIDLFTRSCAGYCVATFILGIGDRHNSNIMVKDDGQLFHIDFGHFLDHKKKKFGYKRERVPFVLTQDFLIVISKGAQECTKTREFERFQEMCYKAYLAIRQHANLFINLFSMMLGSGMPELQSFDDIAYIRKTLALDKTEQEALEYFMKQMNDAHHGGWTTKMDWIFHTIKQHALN

Usually IC50 stands for the midpoint of a concentration-inhibition curve. One may read the Papp as a coefficient for how fast a substance crosses the barrier. The thermodynamic solubility is the concentration in solution at equilibrium with solid. With `Cc1cc(NC(=O)Cc2nc(N3CCOCC3)cc(=O)[nH]2)ccc1F`, the half-inhibitory concentration (IC50) is 6 nM in series [1]; greater than 40 µM on Cytochrome P450 3A4; 71 nM in series [2]; 63 nM in [3]; 0.831 µM in series [7]; 8.01 µM in [9]. The apparent permeability coefficient (Papp) in series [4] turned out to be 0.6 ×10⁻⁶ cm/s. Further, in series [5], the solubility (thermodynamic) at 16 h was 3 µM (≈ 1.04 µg/mL). Besides, the values for the metabolised at 20 min in [6] and in series [8] were 60% and 91%, respectively.
With `Cc1ccccc1NC(=O)Cc1nc(N2CCOCC2)cc(=O)[nH]1`, the half-inhibitory concentration (IC50) in series [1] is 236 nM; in series [2], 586 nM; in [3], 4270 nM; in series [7] it was greater than 10 µM; in [9], greater than 10 µM.
Turning to `O=C(Cc1nc(N2CCOCC2)cc(=O)[nH]1)Nc1ccc(Cl)cc1`, the concentration for half-maximal inhibition (IC50) in series [1] came to 398 nM; in [2], 1420 nM; in series [3], 2780 nM; in series [7], 2.27 µM; in [9] it was 5.09 µM.
As to `O=C(Cc1nc(N2CCOCC2)cc(=O)[nH]1)Nc1cccc(Cl)c1`, the IC50 is 33 nM in series [1]; greater than 40 µM at Cytochrome P450 3A4; 100 nM in [2]; 278 nM in series [3]; 2.55 µM in series [7]; greater than 10 µM in series [9]. Besides, the apparent permeability (Papp) in [4] worked out at 0.8 ×10⁻⁶ cm/s. This compound registered a solubility (thermodynamic) at 16 h in [5] of 9 µM (≈ 3.14 µg/mL). Further, the metabolised at 20 min in [6] is 22%; in series [8], 43%.
For `O=C(Cc1nc(N2CCOCC2)cc(=O)[nH]1)Nc1ccc(F)c(Cl)c1`, the IC50 in series [1] was determined as 2 nM; in [2] it was 19 nM; in series [3], 137 nM; in series [7], 1.9 µM; in series [9], 6.71 µM. Moreover, the apparent permeability coefficient (Papp) in [4] amounted to 0.8 ×10⁻⁶ cm/s. In [5], the solubility (thermodynamic) at 16 h is 3 µM (≈ 1.1 µg/mL). The results for the metabolised at 20 min in series [6] and in series [8] were 14% and 40%, respectively.
Consider `O=C(Cc1nc(N2CCOCC2)cc(=O)[nH]1)Nc1cccc(F)c1`, for which the IC50 in series [1] was 81 nM; in series [2], 74 nM; in series [3], 1110 nM; in series [7], 6.22 µM; in series [9], greater than 10 µM. The metabolised at 20 min in series [6] is 21%; in series [8], 55%.
`Cn1c(CC(=O)Nc2ccc(F)c(Br)c2)nc(N2CCOCC2)cc1=O`: the IC50 in [1] was 387 nM; in [2], 94 nM; in [3] it was 2210 nM; in series [7], 7.61 µM; in series [9] it was greater than 10 µM.
On the same counts, the results for `COC(=O)c1cc(NC(=O)Cc2nc(N3CCOCC3)cc(=O)[nH]2)ccc1F` are 175 nM, 1740 nM, 4650 nM, 8.14 µM and greater than 10 µM.
On to `COc1cc(NC(=O)Cc2nc(N3CCOCC3)cc(=O)n2C)ccc1F`, for which the IC50 in [1] was 104 nM; in [2], 100 nM; in series [3], 2400 nM; in [7], greater than 10 µM; in series [9], greater than 10 µM.
Consider `O=C(Cc1nc(N2CCOCC2)cc(=O)[nH]1)Nc1ccccc1F`, for which the IC50 in series [1] was 142 nM; in [2], 349 nM; in [3], 2450 nM; in [7] it was greater than 10 µM; in series [9] it was greater than 10 µM.
With `Cn1c(CC(=O)Nc2ccc(F)c(F)c2)nc(N2CCOCC2)cc1=O`, the IC50 in series [1] is 262 nM; in [2], 100 nM; in series [3] it was 1770 nM; in series [7], 8.51 µM; in series [9], greater than 10 µM.
`O=C(Cc1nc(N2CCOCC2)cc(=O)[nH]1)Nc1ccc(F)c(F)c1`: the IC50 in [1] was 53 nM; in series [2], 55 nM; in series [3] it was 135 nM; in series [7], 3.84 µM; in [9], greater than 10 µM. Also, the Papp in series [4] was found to be 0.8 ×10⁻⁶ cm/s. The solubility (thermodynamic) at 16 h in series [5] was found to be 3 µM (≈ 1.05 µg/mL). Besides, the metabolised at 20 min in series [6] amounted to 11%; in series [8], 25%.
For the compound `O=C(Cc1nc(N2CCOCC2)cc(=O)[nH]1)Nc1ccc(F)cc1`, the concentration for half-maximal inhibition (IC50) is 13 nM in series [1]; greater than 40 µM on Cytochrome P450 3A4; 31 nM in series [2]; 86 nM in series [3]; 2.87 µM in series [7]; greater than 10 µM in series [9]. Besides, in series [4], the apparent permeability (Papp) was found to be 0.6 ×10⁻⁶ cm/s. For the same compound, the solubility (thermodynamic) at 16 h in [5] was found to be 45 µM (≈ 15 µg/mL). The values for the metabolised at 20 min in [6] and in [8] were 27% and 24%, respectively.
In the case of `COc1cccc(NC(=O)Cc2nc(N3CCOCC3)cc(=O)[nH]2)c1`, the half-maximal inhibitory concentration (IC50) in series [1] is 15 nM; on Cytochrome P450 3A4, greater than 40 µM; in series [2], 47 nM; in series [3] it was 611 nM; in series [7] it was 2.37 µM; in [9] it was greater than 10 µM. The Papp in series [4] came out at 0.3 ×10⁻⁶ cm/s. The thermodynamic solubility at 16 h in series [5] was 38 µM (≈ 13.1 µg/mL). The values for the metabolised at 20 min in [6] and in series [8] were 47% and 76%, respectively.
For the compound `Cn1c(CC(=O)Nc2ccc(F)cc2)nc(N2CCOCC2)cc1=O`, the half-inhibitory concentration (IC50) in series [1] is 244 nM; in series [2], 110 nM; in series [3], 1470 nM; in [7], greater than 10 µM; in series [9], greater than 10 µM.
Turning to `COc1cc(NC(=O)Cc2nc(N3CCOCC3)cc(=O)[nH]2)ccc1F`, the IC50 in series [1] is 3 nM; at Cytochrome P450 3A4 it was greater than 40 µM; in [2] it was 98 nM; in [3], 148 nM; in series [7] it was 3.46 µM; in [9] it was greater than 10 µM. In series [4], the Papp was determined as 0.2 ×10⁻⁶ cm/s. Besides, the solubility (thermodynamic) at 16 h in series [5] was 33 µM (≈ 12 µg/mL). Besides, the metabolised at 20 min in series [6] amounted to 28%; in series [8], 71%.
In the case of `Cn1c(CC(=O)Nc2ccccc2)nc(N2CCOCC2)cc1=O`, the IC50 in series [1] is 469 nM; in series [2], 340 nM; in series [3], 4290 nM; in series [7], greater than 10 µM; in [9] it was greater than 10 µM.
`Cc1cccc(NC(=O)Cc2nc(N3CCOCC3)cc(=O)[nH]2)c1`: the IC50 in series [1] was found to be 17 nM; in [2], 45 nM; in [3], 164 nM; in [7], 0.626 µM; in [9], 7.07 µM. Besides, in [4], the Papp worked out at 1.4 ×10⁻⁶ cm/s. Also, in series [5], the thermodynamic solubility at 16 h worked out at 3 µM (≈ 0.985 µg/mL). Also, the metabolised at 20 min in series [6] came to 54%; in [8] it was 80%.
Turning to `O=C(Cc1nc(N2CCOCC2)cc(=O)[nH]1)Nc1ccc(F)c(Br)c1`, the concentration for half-maximal inhibition (IC50) in series [1] is 26 nM; at Cytochrome P450 3A4 it was greater than 40 µM; in series [2] it was 38 nM; in series [3] it was 297 nM; in series [7], 4.14 µM; in series [9] it was 6.61 µM. In [4], the Papp is 0.8 ×10⁻⁶ cm/s. Further, the thermodynamic solubility at 16 h in series [5] was determined as 5 µM (≈ 2.06 µg/mL). Also, the results for the metabolised at 20 min in series [6] and in series [8] were 18% and 42%, respectively.
In the case of `O=C(Cc1nc(N2CCOCC2)cc(=O)[nH]1)Nc1ccc(F)c([N+](=O)[O-])c1`, the IC50 in series [1] is 47 nM; in series [2] it was 1260 nM; in series [3], 3360 nM; in series [7], 4.35 µM; in series [9], greater than 10 µM.
